Twelve compounds from ChEMBL document CHEMBL1155352, “Antiparasitic activities of novel, orally available fumagillin analogs” (Bioorg Med Chem Lett, 2009) can be followed below.

For orientation: IC50 means the point on the concentration scale where inhibition reaches its midpoint.

Each structure is given as a SMILES string. Converted amounts (≈) assume the structure as drawn. The source made the active and inactive calls. The calls are words filed in the database; no cut-off is given here.

In one test the test system is Entamoeba histolytica. As to the kind of experiment: Antiparasitic activity against Entamoeba histolytica HMI:IMSS trophozoites after 60 hrs. Format: functional, organism-based, HM-1:IMSS.
The test system of test [1] is Plasmodium falciparum. As to the kind of experiment: Antiparasitic activity against Plasmodium falciparum W2 infected in human erythrocytes after 72 hrs by FACS. Format: functional, organism-based. In general terms: A flow cytometer gives signals particle by particle.
The subject of the next test is Trypanosoma brucei. As to the kind of experiment: Antiparasitic activity against Trypanosoma brucei 427 after 48 hrs. Format: functional, organism-based.
Test [2] has as its target Methionine aminopeptidase 2 (Homo sapiens) (UniProt P50579). As to the kind of experiment: Inhibition of human MetAP2 assessed as residual activity at 800 nM after 8 hrs by Met-AMC based fluorescence assay. The procedure, abridged:
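Human MetAP2 (80 nM) preincubated with compound at 800 nM for 8 h; remaining free enzyme activity then read by Met-AMC fluorescence and reported as residual activity.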

Test [3] relates to Plasmodium falciparum. Put plainly: Antiparasitic activity against Plasmodium falciparum D2 infected in human erythrocytes after 72 hrs by FACS. It is filed as functional, organism-based.
Another test has as its system Leishmania donovani. As to the kind of experiment: Antiparasitic activity against Leishmania donovani at <100 ug/mL. It is filed as functional, organism-based.
A further test has as its system Plasmodium berghei. Put plainly: Antiparasitic activity against Plasmodium berghei infected Swiss Webster mice (Mus musculus) assessed as protection against parasite infection at 25 mg/kg, subcutaneously administered every 12 hrs for 4 days measured after 12 days. More on the design: dose 25 mg/kg. It is filed as functional, organism-based. Put shortly: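 P. berghei-infected mice, infected on Day 1, dosed subcutaneously with 25 mg/kg every 12 h; PBS-dosed controls. Survival followed over days post infection; each data point mean of triplicates.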

Where [4] appears, read: Entamoeba histolytica, HM-1:IMSS, 60 h, read-out: IC50.
[5] abbreviates: Plasmodium falciparum, W2, 72 h, read-out: IC50.
The mark [6] stands for this setting: Trypanosoma brucei, 427, 48 h, read-out: IC50.
[7] abbreviates: Plasmodium falciparum, D2, 72 h, read-out: IC50.

Chain of Methionine aminopeptidase 2 (Homo sapiens) (P50579 2-478 limits assumed): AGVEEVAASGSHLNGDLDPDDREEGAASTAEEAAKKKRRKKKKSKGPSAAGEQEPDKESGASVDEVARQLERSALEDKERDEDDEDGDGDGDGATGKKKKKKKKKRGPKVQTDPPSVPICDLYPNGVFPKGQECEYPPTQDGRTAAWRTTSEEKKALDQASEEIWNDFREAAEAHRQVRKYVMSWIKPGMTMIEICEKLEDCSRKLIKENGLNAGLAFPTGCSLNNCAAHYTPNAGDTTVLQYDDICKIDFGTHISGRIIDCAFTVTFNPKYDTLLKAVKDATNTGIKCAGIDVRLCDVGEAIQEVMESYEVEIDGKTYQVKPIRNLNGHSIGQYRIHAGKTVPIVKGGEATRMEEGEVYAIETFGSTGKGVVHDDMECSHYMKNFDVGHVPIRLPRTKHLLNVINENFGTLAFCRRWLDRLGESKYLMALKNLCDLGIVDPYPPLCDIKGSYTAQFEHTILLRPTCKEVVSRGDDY

Take `CO[C@@H]1[C@H](OC(=O)/C=C/C=C/C=C/C=C/C(=O)O)CC[C@]2(CO2)[C@H]1[C@@]1(C)O[C@@H]1CC=C(C)C` [FUMAGILLIN]: the IC50 worked out at 0.005 µg/mL (≈ 0.0109 µM) with Entamoeba histolytica (setting [4]), 0.0996 µg/mL (≈ 0.217 µM) in the test with Plasmodium falciparum [1] (setting [5]) and 26 µg/mL (≈ 56.7 µM) with Trypanosoma brucei (setting [6]).

For the compound `CO[C@@H]1[C@H](OC(=O)N[C@@H](C(=O)Nc2cccc(C(=O)O)c2)C(C)C)CC[C@]2(CO2)[C@H]1[C@@]1(C)O[C@@H]1CC=C(C)C`, the IC50 in the test with Entamoeba histolytica (setting [4]) came to 0.497 µg/mL (≈ 0.913 µM); in the test with Plasmodium falciparum [3] (setting [7]), 0.136 µg/mL (≈ 0.25 µM); in the test with Trypanosoma brucei (setting [6]), 14 µg/mL (≈ 25.7 µM). Further, the Activity in test [2] is 4%. In the test with Leishmania donovani, the outcome was inactive.

In the case of `CO[C@@H]1[C@H](OC(=O)N[C@H]2CN3CCC2CC3)CC[C@]2(CO2)[C@H]1[C@@]1(C)O[C@@H]1CC=C(C)C`, the IC50 amounted to 1.26 µg/mL (≈ 2.9 µM) in the test with Entamoeba histolytica (setting [4]) and 0.0394 µg/mL (≈ 0.0907 µM) in the test with Plasmodium falciparum [1] (setting [5]). Also, the result in the test with Leishmania donovani was inactive.

As to `CO[C@@H]1[C@H](OC(=O)N[C@@H](C(=O)NN2CCCCC2)C(C)C)CC[C@]2(CO2)[C@H]1[C@@]1(C)O[C@@H]1CC=C(C)C`, the IC50 turned out to be 0.0643 µg/mL (≈ 0.127 µM) in the test on Entamoeba histolytica (setting [4]), 0.0288 µg/mL (≈ 0.0567 µM) in the test on Plasmodium falciparum [3] (setting [7]) and 55 µg/mL (≈ 108 µM) in the test on Trypanosoma brucei (setting [6]). In addition, the result with Leishmania donovani was inactive.

With `CO[C@@H]1[C@H](OC(=O)NC(C)(C)C(=O)N2CCN(Cc3ccccc3)CC2)CC[C@]2(CO2)[C@H]1[C@@]1(C)O[C@@H]1CC=C(C)C`, the IC50 with Entamoeba histolytica (setting [4]) is 2.54 µg/mL (≈ 4.46 µM); with Plasmodium falciparum [3] (BLD = below limit of detection), “BLD”; in the test on Trypanosoma brucei (BLD = below limit of detection), “BLD”. In addition, in the test on Leishmania donovani, the outcome was inactive.

As for `CO[C@@H]1[C@H](OC(=O)N[C@@H](C(=O)NCCC2CCCN2C)C(C)C)CC[C@]2(CO2)[C@H]1[C@@]1(C)O[C@@H]1CC=C(C)C` (some centres not stated), the outcome in the test on Plasmodium berghei was Active. Further, the figures for the IC50 in the test with Entamoeba histolytica (setting [4]), with Plasmodium falciparum [3] (setting [7]) and in the test with Trypanosoma brucei (setting [6]) were 1.39 µg/mL (≈ 2.59 µM), 0.0347 µg/mL (≈ 0.0648 µM) and 19 µg/mL (≈ 35.5 µM), respectively. Besides, in test [2], the Activity worked out at 5%. Besides, in the test on Leishmania donovani, the outcome was inactive.

For `CO[C@@H]1[C@H](OC(=O)N[C@@H](C(N)=O)C(C)C)CC[C@]2(CO2)[C@H]1[C@@]1(C)O[C@@H]1CCC(C)(C)O`, the IC50 entry in the test with Entamoeba histolytica (BLD = below limit of detection), in the test on Plasmodium falciparum [1] (BLD = below limit of detection) and with Trypanosoma brucei (BLD = below limit of detection) was “BLD” throughout. Besides, the Activity in test [2] was 90%. Besides, in the test with Leishmania donovani, the result was inactive.

As to `CO[C@@H]1[C@H](OC(=O)NN2CCOCC2)CC[C@]2(CO2)[C@H]1[C@@]1(C)O[C@@H]1CC=C(C)C`, the half-maximal inhibitory concentration (IC50) in the test on Entamoeba histolytica (setting [4]) came out at 0.01 µg/mL (≈ 0.0244 µM); in the test with Plasmodium falciparum [1] (setting [5]), 0.00774 µg/mL (≈ 0.0189 µM); with Trypanosoma brucei (setting [6]), 28 µg/mL (≈ 68.2 µM). Besides, the Activity in test [2] was 6%. In addition, the outcome with Leishmania donovani was inactive.

Regarding `CO[C@@H]1[C@H](OC(=O)N[C@@H](C(=O)NCCCN(C)C)C(C)C)CC[C@]2(CO2)[C@H]1[C@@]1(C)O[C@@H]1CC=C(C)C`, the IC50 in the test on Entamoeba histolytica (setting [4]) came out at 2.28 µg/mL (≈ 4.47 µM); in the test with Plasmodium falciparum [3] (setting [7]), 0.0263 µg/mL (≈ 0.0516 µM); in the test with Trypanosoma brucei (setting [6]) it was 25 µg/mL (≈ 49 µM). In addition, the outcome with Leishmania donovani was inactive.

On to `CO[C@@H]1[C@H](OC(=O)NCc2ccc(C(=O)O)cc2)CC[C@]2(CO2)[C@H]1[C@@]1(C)O[C@@H]1CC=C(C)C`, for which the IC50 with Entamoeba histolytica (setting [4]) came out at 0.01 µg/mL (≈ 0.0218 µM); with Plasmodium falciparum [1] (setting [5]), 0.0205 µg/mL (≈ 0.0446 µM); with Trypanosoma brucei (setting [6]), 42 µg/mL (≈ 91.4 µM). Moreover, in test [2], the Activity was determined as 3%. Further, the result in the test with Leishmania donovani was Active.

For `CO[C@@H]1[C@H](OC(=O)N2CCC(C(=O)O)CC2)CC[C@]2(CO2)[C@H]1[C@@]1(C)O[C@@H]1CC=C(C)C`, the IC50 with Entamoeba histolytica (setting [4]) is 0.087 µg/mL (≈ 0.199 µM); with Plasmodium falciparum [1] (setting [5]), 0.0367 µg/mL (≈ 0.0839 µM); with Trypanosoma brucei (BLD = below limit of detection), “BLD”. For the same compound, the Activity in test [2] came to 8%. Moreover, in the test with Leishmania donovani, the outcome was inactive.

On to `CO[C@@H]1[C@H](OC(=O)NC(=O)CCl)CC[C@]2(CO2)[C@H]1[C@@]1(C)O[C@@H]1CC=C(C)C` [O-CHLOROACETYLCARBAMOYLFUMAGILLOL], for which the IC50 turned out to be 0.026 µg/mL (≈ 0.0647 µM) with Entamoeba histolytica (setting [4]), 0.0123 µg/mL (≈ 0.0306 µM) in the test with Plasmodium falciparum [1] (setting [5]) and 2.8 µg/mL (≈ 6.97 µM) with Trypanosoma brucei (setting [6]).
